These results are taken from ChEMBL document CHEMBL1122179, “1-(alkylamino)isochromans: hypotensives with peripheral and central activities” (J Med Chem, 1982).

The structures appear in SMILES notation.

For test [1], the system named is Rattus norvegicus. Put plainly: Delta BP refers to oral hypotensive activity of compound which is evaluated at 4 hr and 24 hr in restrained, normotensive conscious rats at a dose of 5 mg/kg; -9/-3. It counts as functional. Put shortly:
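Female Sprague-Dawley rats, normotensive, restrained in a towel. Blood pressure was read directly via chronic indwelling aortic cannulas exteriorized at the nape, before and 4 and 24 h after an oral dose suspended in carboxymethylcellulose (10 mL/kg). Values from two animals were averaged at each time; a mean change of at least 5 mmHg was taken as significant (p < 0.05).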

The subject of test [2] is Rattus norvegicus. Put plainly: Pressor effects of intravenous norepinephrine (0.1 ug/kg) was measured in anesthetized rats at 0 min. In kind it is functional. Put shortly: (§1)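 Female Sprague-Dawley rats (200–300 g), anesthetized iv with α-chloralose (40 mg/kg), urethane (40 mg/kg) and pentobarbital (15 mg/kg). Carotid artery catheter for blood pressure and heart rate, jugular vein for drugs. Test agent given at 1.0 mg/kg iv in 0.1 M citric acid (1 mg/mL). Pressor responses to iv norepinephrine 0.1 μg/kg, phenylephrine 2.5 μg/kg and angiotensin I 0.1 μg/kg were taken before and 15, 30, 45 and 60 min after dosing. Mean ± SEM.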

Test [3] concerns Rattus norvegicus. The experiment in a line: Heart rate of compound was measured in anesthetized rats at 0 min. In kind it is functional. Put shortly:
as §1

The test system of test [4] is Rattus norvegicus. The experiment in a line: Pressor effects of intravenous phenylephrine (2.5 ug/kg) was measured in anesthetized rats at 0 min. In kind it is functional. The method in brief: as §1
Test [5] has as its target T1, Adrenergic receptor alpha-1 (Rattus norvegicus, UniProt P15823+P23944+P43140).
T1 sequence (P15823 whole entry): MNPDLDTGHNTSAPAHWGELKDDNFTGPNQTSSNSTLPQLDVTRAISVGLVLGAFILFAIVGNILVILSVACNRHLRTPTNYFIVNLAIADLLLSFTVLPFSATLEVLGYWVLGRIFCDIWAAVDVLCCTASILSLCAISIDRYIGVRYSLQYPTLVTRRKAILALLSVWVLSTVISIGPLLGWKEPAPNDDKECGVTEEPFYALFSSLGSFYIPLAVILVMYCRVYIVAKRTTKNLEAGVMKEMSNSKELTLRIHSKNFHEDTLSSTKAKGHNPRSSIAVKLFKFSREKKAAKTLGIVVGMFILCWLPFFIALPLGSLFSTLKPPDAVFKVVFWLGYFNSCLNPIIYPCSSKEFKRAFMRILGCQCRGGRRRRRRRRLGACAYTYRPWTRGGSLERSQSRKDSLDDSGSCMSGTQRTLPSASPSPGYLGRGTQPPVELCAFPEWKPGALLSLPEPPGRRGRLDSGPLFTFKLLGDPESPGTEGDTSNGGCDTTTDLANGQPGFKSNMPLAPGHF
T1 sequence (P23944 whole entry): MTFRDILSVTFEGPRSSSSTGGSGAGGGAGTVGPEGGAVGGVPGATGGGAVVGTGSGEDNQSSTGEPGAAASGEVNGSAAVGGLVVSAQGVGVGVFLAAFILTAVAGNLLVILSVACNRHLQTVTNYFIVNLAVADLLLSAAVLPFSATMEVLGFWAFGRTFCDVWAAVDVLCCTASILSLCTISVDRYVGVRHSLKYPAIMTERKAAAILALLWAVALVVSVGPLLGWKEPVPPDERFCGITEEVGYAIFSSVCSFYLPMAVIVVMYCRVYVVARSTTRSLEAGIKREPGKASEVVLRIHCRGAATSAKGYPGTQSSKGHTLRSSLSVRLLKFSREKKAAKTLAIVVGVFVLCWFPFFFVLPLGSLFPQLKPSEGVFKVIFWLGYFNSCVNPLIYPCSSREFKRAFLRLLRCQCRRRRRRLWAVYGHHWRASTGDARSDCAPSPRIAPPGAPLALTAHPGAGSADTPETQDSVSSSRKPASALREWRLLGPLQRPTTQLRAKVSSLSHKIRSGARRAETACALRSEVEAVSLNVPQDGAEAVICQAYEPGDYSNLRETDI
T1 sequence (P43140 whole entry): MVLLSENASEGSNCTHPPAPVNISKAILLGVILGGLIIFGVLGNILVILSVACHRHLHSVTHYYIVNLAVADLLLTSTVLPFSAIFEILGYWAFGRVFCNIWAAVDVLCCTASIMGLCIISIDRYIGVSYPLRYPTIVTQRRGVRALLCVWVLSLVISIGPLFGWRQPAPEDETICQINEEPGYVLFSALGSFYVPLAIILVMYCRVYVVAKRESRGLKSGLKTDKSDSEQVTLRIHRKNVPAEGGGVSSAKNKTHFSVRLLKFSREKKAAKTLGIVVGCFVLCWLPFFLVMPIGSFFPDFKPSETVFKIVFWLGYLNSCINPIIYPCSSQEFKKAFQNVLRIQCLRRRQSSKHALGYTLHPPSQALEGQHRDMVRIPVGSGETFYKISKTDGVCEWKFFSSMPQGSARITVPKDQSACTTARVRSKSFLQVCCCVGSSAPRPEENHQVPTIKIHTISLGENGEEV
The experiment in a line: Compound was tested for the inhibition of [3H]prazosin binding alpha-1-adrenergic receptor of crude rat brain membrane.

In test [6] the test system is Rattus norvegicus. The experiment in a line: Mean arterial pressure of compound was measured in anesthetized rats at 60 min. It counts as functional, Artery. Put shortly:
as §1

In test [7] the test system is Rattus norvegicus. Put plainly: Pressor effects of intravenous phenylephrine (2.5 ug/kg) was measured in anesthetized rats at 60 min. It counts as functional. The method in brief: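 Female Sprague–Dawley rats (200–300 g) anesthetized iv with α-chloralose 40 mg/kg, urethane 40 mg/kg and pentobarbital 15 mg/kg. Carotid artery catheterized for blood pressure, jugular vein for drugs. Pressor response to iv phenylephrine 2.5 µg/kg measured before and 15, 30, 45, 60 min after 1.0 mg/kg iv test drug dissolved in 0.1 M citric acid (1 mg/mL). Mean ± SEM.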

Test [8] relates to Rattus norvegicus. Put plainly: Mean arterial pressure of compound was measured in anesthetized rats at 0 min. In kind it is functional, Artery. Put shortly:
as §1

Test [9] has as its system Rattus norvegicus. Put plainly: Heart rate of compound was measured in anesthetized rats at 60 min. In kind it is functional. Put shortly:
as §1

As usually defined, the Ki is a measure of affinity in units of concentration, obtained from inhibition or displacement. Read a high Ki as a looser hold on the target.

In test [1], `COc1cc2c(cc1OC)C(CCN1CCN(c3ccc(F)cc3)CC1)OCC2` (centres undefined) registered a Delta blood pressure of -9 mmHg. The Pressor response in test [2] is 19 mmHg; in test [4] it was 48 mmHg; in test [7], 16 mmHg. Moreover, the HR in [3] was 417 beats min-1; in test [9], 426 beats min-1. In addition, in [5], the Ki was determined as 4 nM. Also, the values for the MAP in [6] and in test [8] were 87 mmHg and 105 mmHg, respectively.
